According to ChEMBL document CHEMBL4390675, “Dopamine D4 Receptor-Selective Compounds Reveal Structure-Activity Relationships that Engender Agonist Efficacy” (J Med Chem, 2019):
Calls of active or inactive are those of the source. No cut-off for these calls is given here.

What was measured:
[1] = biological target: T1, D(4) dopamine receptor (Homo sapiens, UniProt P21917); assay: Displacement of [3H]N-methylspiperone from human D4.4 receptor expressed in HEK293 cell membranes measured after 60 mins by scintillation counting method
T1 sequence (P21917 whole entry): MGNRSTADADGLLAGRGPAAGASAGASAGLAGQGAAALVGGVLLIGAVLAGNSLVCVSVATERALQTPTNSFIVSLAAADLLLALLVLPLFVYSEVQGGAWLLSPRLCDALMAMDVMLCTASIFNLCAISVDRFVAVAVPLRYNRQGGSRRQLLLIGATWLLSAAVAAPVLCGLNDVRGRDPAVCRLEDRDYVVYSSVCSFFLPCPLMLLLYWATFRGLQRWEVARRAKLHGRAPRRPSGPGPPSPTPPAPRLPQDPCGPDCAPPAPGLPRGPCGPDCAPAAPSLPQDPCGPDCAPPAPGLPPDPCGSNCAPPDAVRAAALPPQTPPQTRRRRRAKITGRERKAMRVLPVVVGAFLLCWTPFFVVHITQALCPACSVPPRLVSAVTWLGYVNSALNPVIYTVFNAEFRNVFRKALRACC
Method in brief: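 Frozen HEK293 membranes stably expressing human D4.4R (30 μg/well) in EBSS-bicarbonate buffer, pH 7.4, were incubated with 0.4 nM [3H]N-methylspiperone and half-log compound dilutions (30% DMSO vehicle) for 60 min at room temperature. Nonspecific binding was defined by 10 μM (+)-butaclamol. Samples were filtered on GF/B filters and counted by scintillation.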

[2] = biological target: T2, D(2) dopamine receptor (Homo sapiens, UniProt P14416); assay: Agonist activity at human D2L receptor expressed in CHOK1 cells assessed as inhibition of forskolin-induced cAMP accumulation measured after 30 mins by Eu-cAMP tracer based TR-FRET assay; format: cell-based
Method in brief: (§1)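 LANCE Ultra TR-FRET cAMP assay in CHO-K1 cells stably expressing human D2R long isoform or D4R. Cells were plated in HBSS/5 mM HEPES/0.2 μM metabisulfite, then immediately given compound plus forskolin (10 μM final) for 30 min at room temperature. Eu-cAMP tracer and ULight-anti-cAMP were added for 2 h in the dark. Values are % of maximal dopamine signal, nonlinear regression of triplicate runs, n = 3–4.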

[3] = biological target: T2, D(2) dopamine receptor; assay: Agonist activity at human D2L receptor expressed in CHOK1 cells assessed as induction of beta-arrestin recruitment measured after 90 mins by luminescence assay; format: cell-based
Method in brief: (§2)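 PathHunter enzyme-complementation assay in CHO-K1 cells stably expressing human D2R long isoform, D3R or D4R, seeded overnight in Ham's F12/10% FBS. Compounds were diluted in PBS with 0.2 μM sodium metabisulfite and applied at multiple concentrations for 90 min at 37 °C. Detection reagent was added for 45–60 min at room temperature, then luminescence was read. Values are % of maximal dopamine response, from nonlinear regression of triplicate runs, mean ± SEM, n = 3–4.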

[4] = biological target: T1, D(4) dopamine receptor; assay: Antagonist activity at human D4 receptor expressed in CHOK1 cells assessed as suppression of dopamine-induced inhibition of forskolin-stimulated cAMP accumulation measured after 30 mins by Eu-cAMP tracer based TR-FRET assay; format: functional, cell-based
[5] = biological target: T3, D(3) dopamine receptor (Homo sapiens, UniProt P35462); assay: Agonist activity at human D3 receptor expressed in CHOK1 cells assessed as induction of beta-arrestin recruitment measured after 90 mins by luminescence assay; format: cell-based; method in brief: as §2
[6] = biological target: T1, D(4) dopamine receptor; assay: Antagonist activity at human D4 receptor expressed in CHOK1 cells assessed as inhibition of dopamine-induced beta-arrestin recruitment measured after 90 mins by luminescence assay; format: cell-based; conditions: read-out: IC50
[7] = biological target: T3, D(3) dopamine receptor; assay: Antagonist activity at human D3 receptor expressed in CHOK1 cells assessed as inhibition of dopamine-induced beta-arrestin recruitment measured after 90 mins by luminescence assay; format: cell-based
Method in brief: (§3)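 Antagonist-mode PathHunter β-arrestin assay in CHO-K1 cells stably expressing human D2R long isoform or D3R, seeded overnight. Compound dilutions in PBS with 0.2 μM metabisulfite were co-incubated with an EC80 dopamine concentration for 90 min at 37 °C. Detection reagent was added for 45–60 min at room temperature, then luminescence was read. Values are % of dopamine EC80 response, from nonlinear regression of triplicate runs, n = 3–4.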

[8] = biological target: T1, D(4) dopamine receptor; assay: Agonist activity at human D4 receptor expressed in CHOK1 cells assessed as induction of beta-arrestin recruitment measured after 90 mins by luminescence assay; format: cell-based; method in brief: as §2
[9] = biological target: T2, D(2) dopamine receptor; assay: Antagonist activity at human D2L receptor expressed in CHOK1 cells assessed as inhibition of dopamine-induced beta-arrestin recruitment measured after 90 mins by luminescence assay relative to control; format: cell-based; method in brief: as §3
[10] = biological target: T1, D(4) dopamine receptor; assay: Agonist activity at human D4 receptor expressed in CHOK1 cells assessed as inhibition of forskolin-induced cAMP accumulation measured after 30 mins by Eu-cAMP tracer based TR-FRET assay; format: functional, cell-based; method in brief: as §1
[11] = biological target: T3, D(3) dopamine receptor; assay: Displacement of [3H]N-methylspiperone from human D3 receptor expressed in HEK293 cell membranes measured after 60 mins by scintillation counting method
Method in brief: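 HEK293 cells stably expressing human D3R; membranes in EBSS buffer pH 7.4, stored at −80 °C. 20 μg protein/well with 0.4 nM [3H]N-methylspiperone (final), half-log dilutions in 30% DMSO, in triplicate. 60 min at room temperature, then GF/B filtration. Nonspecific binding with 10 μM (+)-butaclamol.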

[12] = biological target: T2, D(2) dopamine receptor; assay: Antagonist activity at human D2L receptor expressed in CHOK1 cells assessed as suppression of dopamine-induced inhibition of forskolin-stimulated cAMP accumulation measured after 30 mins by Eu-cAMP tracer based TR-FRET assay relative to dopamine; format: cell-based; conditions: 0.5 h
[13] = biological target: T4, D(4) dopamine receptor (Homo sapiens) (UniProt P21917); assay: Antagonist activity at human D4 receptor expressed in CHOK1 cells assessed as inhibition of dopamine-induced beta-arrestin recruitment measured after 90 mins by luminescence assay relative to control; format: cell-based; parameters: concentration or dose not given beside the values
T4 sequence (whole entry): T1 sequence (P21917 whole entry)

[14] = biological target: T1, D(4) dopamine receptor; assay: Displacement of [3H](R)-(+)-7-OH-DPAT from human D4.4 receptor expressed in HEK293 cell membranes measured after 90 mins by scintillation counting method
Method in brief: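 HEK293 cells stably expressing human D4.4R; membranes used fresh in 50 mM Tris, 10 mM MgCl2, 1 mM EDTA, pH 7.4. 60 μg protein/well with 3 nM [3H]-(R)-(+)-7-OH-DPAT (final), half-log dilutions in 30% DMSO, in triplicate. 90 min at room temperature, then GF/B filtration. Nonspecific binding with 10 μM (+)-butaclamol.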

[15] = biological target: T4, D(4) dopamine receptor (Homo sapiens); assay: Agonist activity at human D4 receptor expressed in CHOK1 cells assessed as inhibition of forskolin-induced cAMP accumulation measured after 30 mins by Eu-cAMP tracer based TR-FRET assay relative to dopamine; format: functional, cell-based; method in brief: as §1
[16] = biological target: T4, D(4) dopamine receptor (Homo sapiens); assay: Antagonist activity at human D4 receptor expressed in CHOK1 cells assessed as suppression of dopamine-induced inhibition of forskolin-stimulated cAMP accumulation measured after 30 mins by Eu-cAMP tracer based TR-FRET assay relative to dopamine; format: functional, cell-based; parameters: concentration or dose not given beside the values
[17] = biological target: T3, D(3) dopamine receptor; assay: Displacement of [3H](R)-(+)-7-OH-DPAT from human D3 receptor expressed in HEK293 cell membranes measured after 90 mins by scintillation counting method
Method in brief: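 Fresh HEK293 hD3R membranes (40 μg/well) in 50 mM Tris, 10 mM MgCl2, 1 mM EDTA, pH 7.4 were incubated with 0.5 nM [3H]-(R)-(+)-7-OH-DPAT and half-log compound dilutions in 30% DMSO for 90 min at room temperature. Nonspecific binding was defined with 10 μM (+)-butaclamol. Samples were filtered on PEI-soaked GF/B filters and counted by scintillation.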

[18] = biological target: D(1A) dopamine receptor (Homo sapiens) (UniProt P21728); assay: Antagonist activity at D1 receptor (unknown origin) stably expressed in CHOK1 cells assessed as inhibition of dopamine-induced beta-arrestin recruitment measured after 90 mins by luminescence assay; format: cell-based
[19] = biological target: D(1A) dopamine receptor (Homo sapiens) (UniProt P21728); assay: Agonist activity at D1 receptor (unknown origin) stably expressed in CHOK1 cells assessed as induction of beta-arrestin recruitment measured after 90 mins by luminescence assay; format: cell-based
[20] = biological target: D(1B) dopamine receptor (Homo sapiens) (UniProt P21918); assay: Agonist activity at D5 receptor (unknown origin) stably expressed in CHOK1 cells assessed as induction of beta-arrestin recruitment measured after 90 mins by luminescence assay; format: cell-based
[21] = biological target: T4, D(4) dopamine receptor (Homo sapiens); assay: Agonist activity at human D4 receptor expressed in CHOK1 cells assessed as induction of beta-arrestin recruitment measured after 90 mins by luminescence assay relative to control; format: cell-based; method in brief: as §2
[22] = biological target: D(1B) dopamine receptor (Homo sapiens) (UniProt P21918); assay: Antagonist activity at D5 receptor (unknown origin) stably expressed in CHOK1 cells assessed as inhibition of dopamine-induced beta-arrestin recruitment measured after 90 mins by luminescence assay; format: cell-based

T2 sequence (P14416 whole entry, canonical isoform): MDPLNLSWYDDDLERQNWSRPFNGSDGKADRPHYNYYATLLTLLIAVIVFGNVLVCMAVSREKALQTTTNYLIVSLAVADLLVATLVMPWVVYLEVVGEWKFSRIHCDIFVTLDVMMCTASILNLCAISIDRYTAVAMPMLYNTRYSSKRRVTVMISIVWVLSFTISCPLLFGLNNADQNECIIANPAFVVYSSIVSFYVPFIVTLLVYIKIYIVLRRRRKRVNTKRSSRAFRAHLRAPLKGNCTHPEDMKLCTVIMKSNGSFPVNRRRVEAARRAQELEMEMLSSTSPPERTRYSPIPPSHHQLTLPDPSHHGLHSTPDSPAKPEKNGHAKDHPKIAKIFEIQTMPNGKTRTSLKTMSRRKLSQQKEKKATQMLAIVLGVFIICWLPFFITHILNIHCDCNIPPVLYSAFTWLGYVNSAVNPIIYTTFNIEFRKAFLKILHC
T3 sequence (P35462 whole entry): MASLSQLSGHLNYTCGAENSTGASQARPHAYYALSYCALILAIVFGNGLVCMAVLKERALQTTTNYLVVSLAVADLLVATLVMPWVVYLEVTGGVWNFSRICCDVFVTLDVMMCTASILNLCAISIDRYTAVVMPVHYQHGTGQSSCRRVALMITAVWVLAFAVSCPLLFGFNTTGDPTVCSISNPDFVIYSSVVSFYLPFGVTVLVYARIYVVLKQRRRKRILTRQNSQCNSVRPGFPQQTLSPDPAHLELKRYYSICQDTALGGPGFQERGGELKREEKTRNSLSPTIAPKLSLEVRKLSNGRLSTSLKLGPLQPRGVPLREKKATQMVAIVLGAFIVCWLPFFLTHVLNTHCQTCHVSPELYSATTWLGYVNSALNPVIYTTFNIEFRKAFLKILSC
D(1B) dopamine receptor (Homo sapiens), sequence (P21918 whole entry): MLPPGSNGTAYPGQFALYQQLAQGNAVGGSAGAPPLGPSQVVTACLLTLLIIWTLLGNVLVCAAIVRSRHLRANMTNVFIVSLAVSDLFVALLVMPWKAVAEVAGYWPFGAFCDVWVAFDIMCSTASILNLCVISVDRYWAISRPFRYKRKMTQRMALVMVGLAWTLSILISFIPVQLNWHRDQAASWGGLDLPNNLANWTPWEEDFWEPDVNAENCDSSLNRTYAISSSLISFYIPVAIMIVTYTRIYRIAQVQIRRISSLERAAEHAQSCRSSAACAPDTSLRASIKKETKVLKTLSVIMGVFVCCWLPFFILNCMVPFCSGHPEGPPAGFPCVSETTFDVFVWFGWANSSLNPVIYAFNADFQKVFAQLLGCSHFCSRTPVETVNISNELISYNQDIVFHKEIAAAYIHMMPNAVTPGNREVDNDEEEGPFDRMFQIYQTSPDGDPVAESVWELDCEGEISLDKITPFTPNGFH
D(1A) dopamine receptor (Homo sapiens), sequence (P21728 whole entry): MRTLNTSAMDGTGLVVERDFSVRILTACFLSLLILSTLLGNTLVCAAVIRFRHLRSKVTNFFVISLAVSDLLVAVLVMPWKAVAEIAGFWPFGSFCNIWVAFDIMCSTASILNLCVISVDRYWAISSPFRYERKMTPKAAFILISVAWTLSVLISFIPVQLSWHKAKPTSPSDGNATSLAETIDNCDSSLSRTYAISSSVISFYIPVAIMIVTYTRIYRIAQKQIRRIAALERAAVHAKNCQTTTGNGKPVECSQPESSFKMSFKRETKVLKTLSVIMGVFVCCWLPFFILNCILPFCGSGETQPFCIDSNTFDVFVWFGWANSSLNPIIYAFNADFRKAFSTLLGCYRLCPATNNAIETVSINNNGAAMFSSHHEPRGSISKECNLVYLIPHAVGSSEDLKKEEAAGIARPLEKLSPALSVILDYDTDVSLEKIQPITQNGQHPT

SMILES	Ki [1]	EC50 [2]	EC50 [3]	IC50 [4]	EC50 [5]	IC50 [6]	IC50 [7]	EC50 [8]	INH [9]	EC50 [10]	Ki [11]	inhibition (INH) [12]	Ki [14]	Ki [17]	EC50 ([10]; read-out: EC50)	other results
Cc1ccc(C2CCN(CC(=O)Nc3cccc(C)c3)CC2)cc1	0.11 µM	Not Active	Not Active	3.06 µM	Not Active	7.35 µM	Not Active	Not Active	100%	Not Active	3.68 µM	100%				
Cc1cccc(NC(=O)CN2CCC(c3ccccc3)CC2)c1	0.0258 µM	Not Active	Not Active	0.002 µM	Not Active	0.135 µM			99.7%		0.433 µM	100%	0.0014 µM	0.777 µM	0.0154 µM	inhibition [13]: 93.3%; Emax [15]: 32.9%; inhibition [16]: 46.7%; inhibition [18]: inactive; Activity [19]: inactive; Activity [20]: inactive; Emax [21]: 14%; IC50 ([7]; read-out: IC50): > 50 µM; EC50 ([8]; read-out: EC50): 0.242 µM; inhibition [22]: inactive
Cc1cccc(NC(=O)CN2CCN(c3ccc(Cl)cn3)CC2)c1	0.095 µM	Not Active	Not Active	4.7 µM	Not Active	7.78 µM	Not Active	Not Active	100%	Not Active	> 50 µM	98.3%	0.0125 µM	> 10 µM		
CCc1cccc(NC(=O)CN2CCN(c3ccc(Cl)cn3)CC2)c1	0.172 µM	Not Active	Not Active	7.06 µM	Not Active	10.4 µM	Not Active	Not Active	100%	Not Active	> 50 µM	100%				
CCc1cccc(NC(=O)CN2CCC(c3ccccn3)CC2)c1	0.0823 µM	Not Active	Not Active	1.91 µM	Not Active	2.62 µM	Not Active	Not Active	100%		0.496 µM	96.6%			0.539 µM	
